Data taken from PMC9727797 (Molecular Biology of the Cell, 2022).

What was measured:
[1] = Precipitation observed in culture media; assay type: physicochemical
[2] = system: KIF15 on spindle microtubules in RPE-1 cells; assay: KIF15 on metaphase spindles; assay type: cell-based, human; conditions: Fift-IN 25 µM, Munesib-1 50 µM
Outline: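 RPE-1 cells on glass coverslips were treated overnight with test compound (25 or 50 µM) or DMSO in normal medium. Cells were fixed in 100% methanol at –20°C for 10 min. Staining used rabbit anti-KIF15 (1:2000, 1 h), FITC anti-α-tubulin (1:500, 30 min) and Hoechst 33342. Max-intensity z-projections were imaged.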

[3] = molecular target: T1, K560, a truncated form of kinesin-1 (Homo sapiens, UniProt P33176); assay: Microtubule gliding assay, K560; assay type: biochemical; conditions: 24 µM Munesib-1 or 100 µM Fift-IN
T1 sequence (P33176 1-560 limits assumed): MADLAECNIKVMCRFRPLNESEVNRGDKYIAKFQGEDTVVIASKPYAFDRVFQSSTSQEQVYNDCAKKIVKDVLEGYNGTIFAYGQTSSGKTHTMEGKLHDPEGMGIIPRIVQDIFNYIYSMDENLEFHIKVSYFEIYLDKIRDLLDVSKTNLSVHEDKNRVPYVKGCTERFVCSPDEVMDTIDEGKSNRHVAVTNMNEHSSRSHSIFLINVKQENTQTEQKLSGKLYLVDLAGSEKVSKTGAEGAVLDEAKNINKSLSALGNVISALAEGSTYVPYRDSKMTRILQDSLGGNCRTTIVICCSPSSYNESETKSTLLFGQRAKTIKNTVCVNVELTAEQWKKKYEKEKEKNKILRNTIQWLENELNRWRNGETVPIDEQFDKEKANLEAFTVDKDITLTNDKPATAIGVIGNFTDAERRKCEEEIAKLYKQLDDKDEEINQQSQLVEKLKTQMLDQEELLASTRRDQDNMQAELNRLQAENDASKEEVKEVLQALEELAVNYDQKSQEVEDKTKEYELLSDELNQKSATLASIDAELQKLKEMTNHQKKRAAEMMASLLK
Outline: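 Gliding assays with other motors used His6-Eg5, His6-EGFP-HSET or K560 (truncated kinesin-1), with test compound at 24 µM or 100 µM. Frames were captured every 5 s for 1 min at 100×. Velocity was the distance travelled in 1 min, from ≥15 microtubules at each of three locations (n ≥ 50 per slide).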

KIF15-N420 = molecular target: T2, KIF15-N420 (Homo sapiens, UniProt Q9NS87); assay: Enzyme-coupled ATPase assay, concentration response; assay type: biochemical; conditions: 2 mM ATP, 5 μM microtubules
T2 sequence (Q9NS87 1-420 limits assumed): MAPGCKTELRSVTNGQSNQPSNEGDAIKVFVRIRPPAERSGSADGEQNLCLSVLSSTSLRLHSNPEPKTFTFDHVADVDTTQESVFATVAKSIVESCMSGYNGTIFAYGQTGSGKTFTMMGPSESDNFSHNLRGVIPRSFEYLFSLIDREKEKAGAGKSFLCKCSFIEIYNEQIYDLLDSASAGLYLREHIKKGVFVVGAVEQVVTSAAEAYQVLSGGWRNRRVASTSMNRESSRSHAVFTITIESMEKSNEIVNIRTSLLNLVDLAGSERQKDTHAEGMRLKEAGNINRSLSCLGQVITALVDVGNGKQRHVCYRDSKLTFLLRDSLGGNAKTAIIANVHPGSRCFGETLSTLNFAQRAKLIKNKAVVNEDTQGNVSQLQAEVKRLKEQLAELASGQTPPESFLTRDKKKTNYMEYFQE
Outline: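 Concentration response used the same NADH-coupled KIF15-N420 reaction (A340, 25°C), with 2 mM ATP and 5 μM microtubules at every test-compound concentration. Eight compound concentrations were tested. Curves were built from repeated measurements plotted as mean ± SEM.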

TP53–/– RPE-1 cells = assay: Preanaphase spindle morphology, RPE-1 cells; assay type: cell-based, human; conditions: increasing concentrations
Outline: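 TP53–/– RPE-1 and KIRC-1 cells were grown in DMEM with 10% FBS, penicillin and streptomycin; KIRC-1 medium also contained 10 μM STLC. Cells on coverslips were treated overnight with increasing test-compound concentrations or DMSO. They were then methanol-fixed and stained for KIF15, tubulin and DNA. Preanaphase spindles were scored monopolar or bipolar, in triplicate with n = 100 per replicate (± SEM).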

RPE-1 cells = assay: Live cell imaging of metaphase duration; assay type: cell-based, human; conditions: Munesib-1 50 µM, Fift-IN and GW108X 25 µM
KIF15-N700 = molecular target: T3, KIF15-N700 (Homo sapiens, UniProt Q9NS87); assay: Microtubule gliding assay; assay type: biochemical
T3 sequence (Q9NS87 1-700 limits assumed): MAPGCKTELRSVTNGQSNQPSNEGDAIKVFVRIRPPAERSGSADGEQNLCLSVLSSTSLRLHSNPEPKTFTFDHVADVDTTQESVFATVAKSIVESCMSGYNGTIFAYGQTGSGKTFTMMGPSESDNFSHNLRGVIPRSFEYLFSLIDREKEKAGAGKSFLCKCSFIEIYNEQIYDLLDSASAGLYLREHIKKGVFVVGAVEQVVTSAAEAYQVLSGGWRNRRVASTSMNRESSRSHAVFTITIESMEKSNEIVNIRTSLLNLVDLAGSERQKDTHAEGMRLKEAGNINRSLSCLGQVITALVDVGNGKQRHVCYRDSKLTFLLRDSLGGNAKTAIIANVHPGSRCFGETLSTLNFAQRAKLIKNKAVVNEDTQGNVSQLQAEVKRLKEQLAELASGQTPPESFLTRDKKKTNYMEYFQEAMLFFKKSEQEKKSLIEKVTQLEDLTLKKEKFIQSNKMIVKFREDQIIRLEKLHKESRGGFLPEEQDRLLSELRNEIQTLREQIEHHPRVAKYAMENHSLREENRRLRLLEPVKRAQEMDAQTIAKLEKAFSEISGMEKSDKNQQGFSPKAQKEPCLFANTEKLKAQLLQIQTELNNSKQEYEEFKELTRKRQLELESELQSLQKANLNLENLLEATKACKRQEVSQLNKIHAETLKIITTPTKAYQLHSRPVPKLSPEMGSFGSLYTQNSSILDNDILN
Outline: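 His6-KIF15-N700 was expressed in High Five insect cells, then purified by Ni-NTA and Superdex 200 gel filtration. Microtubule gliding was imaged every 5 s for 1 min at 100×. Velocity was taken as distance travelled in 1 min, from ≥15 microtubules at each of three slide locations (n ≥ 50 per slide). Concentration-response curves used eight concentrations from 10 nM up to 30 or 100 µM, in triplicate. Single-point derivative tests used 25 µM.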

[4] = 24 µM Munesib-1 or 100 µM Fift-IN

SMILES: COC(=O)c1ccc2c(c1)N(C)S(=O)(=O)c1cnc(SC)nc1-2 [Munesib-1, Methyl 6-methyl-2-(methylthio)-6H-benzo[c]pyrimido[4,5-e][1,2]thiazine-8-carboxylate 5,5-dioxide]
- solubility observation [1]: often precipitated in culture media
- amount of KIF15 on metaphase spindle [2]: little effect
- inhibition of microtubule gliding, K560 [3]: neither substantially inhibited
- IC50 (KIF15-N420): 2.8 µM
- effect on spindle morphology (TP53–/– RPE-1 cells): little effect on spindle morphology
- metaphase duration (metaphase plate formation until anaphase onset) (RPE-1 cells): no significant change in metaphase timing
- gliding velocity after removal of compound (wash-out) (KIF15-N700; 24 μM Munesib-1): nearly restored to baseline
- microtubule gliding on addition of compound (wash-in) (KIF15-N700; 24 μM Munesib-1): fully abrogated
- inhibition of microtubule gliding, KIF15 (KIF15-N700; [4]): robustly inhibited
- reversibility of inhibition (washout experiment) (KIF15-N700; [4]): reversible inhibitor
- % inhibition of KIF15 microtubule gliding activity (KIF15-N700; 25 µM, singlicate): completely eliminates
- IC50 (KIF15-N700; IC50, microtubule gliding assay, KIF15-N700): 0.4 µM
- fold stronger inhibitory action against KIF15 than Fift-IN (KIF15-N700; in vitro ATPase and microtubule gliding assays): roughly 10 fold
